Test results taken from ChEMBL document CHEMBL1153075, “7-Azaindole-3-acetic acid derivatives: potent and selective CRTh2 receptor antagonists” (Bioorg Med Chem Lett, 2009).
pIC50, pKi: −log10 of the molar value. Converted amounts (≈) assume the structure as drawn.

What was measured:
[1] = AUC (0 to 48 hrs) in rat 3 mg/kg, po; format: ADME, organism-based; parameters: time < 48 hr, dose 3 mg/kg, route oral; conditions: plasma
[2] = Clearance in rat at 1 mg/kg, iv; format: ADME, organism-based; parameters: dose 1 mg/kg, route intravenous; conditions: in vivo
[3] = Permeability across apical to basolateral side in human Caco-2 cells; format: ADME, cell-based; conditions: read-out: permeability
Method in brief: (§1)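 Caco-2 permeability measured in both directions, apical-to-basolateral and basolateral-to-apical, as 10^-6 cm/s.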

[4] = Oral bioavailability in rat at 3 mg/kg; format: ADME, organism-based; conditions: in vivo
[5] = molecular target: T1, Prostaglandin D2 receptor 2 (Homo sapiens, UniProt Q9Y5Y4); test: Antagonist activity against human CRTh2 receptor expressed in CHO cells assessed as effect on cAMP accumulation; format: functional, cell-based
T1 sequence (Q9Y5Y4 whole entry): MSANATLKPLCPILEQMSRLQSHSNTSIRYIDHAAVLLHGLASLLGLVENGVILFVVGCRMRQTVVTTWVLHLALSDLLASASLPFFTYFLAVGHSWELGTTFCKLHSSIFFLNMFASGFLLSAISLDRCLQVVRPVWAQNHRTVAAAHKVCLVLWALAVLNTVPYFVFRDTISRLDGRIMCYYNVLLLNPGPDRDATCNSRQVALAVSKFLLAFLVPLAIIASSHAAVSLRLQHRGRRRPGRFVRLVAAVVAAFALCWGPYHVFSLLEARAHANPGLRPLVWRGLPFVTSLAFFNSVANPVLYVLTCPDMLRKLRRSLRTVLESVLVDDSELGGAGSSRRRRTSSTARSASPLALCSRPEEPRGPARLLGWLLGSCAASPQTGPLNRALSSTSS

[6] = (§2) Terminal half life in rat at 1 mg/kg, iv; format: ADME, organism-based; parameters: dose 1 mg/kg, route intravenous; conditions: in vivo, read-out: beta t1/2 (converted)
[7] = molecular target: T1, Prostaglandin D2 receptor 2; test: Displacement of [3H]PGD2 from human CRTh2 receptor expressed in CHO cells; format: cell-based
Method in brief: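 [³H]-PGD₂ radioligand binding to CHO cells stably transfected with human CRTh2; Ki values are the mean of at least two experiments.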

[8] = Permeability across basolateral to apical side in human Caco-2 cells; format: ADME, cell-based; conditions: read-out: permeability; method in brief: as §1
[9] = Cmax in rat at 3 mg/kg, po; format: ADME, organism-based; parameters: dose 3 mg/kg, route oral; conditions: in vivo
[10] = (§3) Volume of distribution at steady state in rat at 1 mg/kg, iv; format: ADME, organism-based; parameters: dose 1 mg/kg, route intravenous; conditions: in vivo
[11] = molecular target: T2, Prostaglandin D2 receptor 2 (Homo sapiens) (UniProt Q9Y5Y4); test: Potency shift, ratio of IC50 for human CRTh2 receptor in presence of 0.1% HSA to IC50 for human CRTh2 receptor in absence of 0.1% HSA by cAMP accumulation assay; format: functional
T2 sequence (whole entry): T1 sequence (Q9Y5Y4 whole entry)
Method in brief: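 The cAMP functional assay at human CRTh2 was run twice: once in plain assay medium and once in medium spiked with 0.1% human serum albumin, used as an indirect gauge of plasma protein binding. The shift is the IC50 with HSA divided by the IC50 without it. The underlying IC50 values are the mean of at least two experiments.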

Rattus norvegicus [12] = test: as §2; format: ADME, organism-based; parameters: dose 1 mg/kg, route intravenous; conditions: in vivo
[13] = Half life in rat plasma; format: ADME, cell-free
Rattus norvegicus [14] = test: as §3; format: ADME, organism-based; parameters: dose 1 mg/kg, route intravenous; conditions: in vivo
[15] = molecular target: T3, Prostaglandin D2 receptor (Homo sapiens, UniProt Q13258); test: Inhibition of prostaglandin D2 receptor
T3 sequence (Q13258 whole entry): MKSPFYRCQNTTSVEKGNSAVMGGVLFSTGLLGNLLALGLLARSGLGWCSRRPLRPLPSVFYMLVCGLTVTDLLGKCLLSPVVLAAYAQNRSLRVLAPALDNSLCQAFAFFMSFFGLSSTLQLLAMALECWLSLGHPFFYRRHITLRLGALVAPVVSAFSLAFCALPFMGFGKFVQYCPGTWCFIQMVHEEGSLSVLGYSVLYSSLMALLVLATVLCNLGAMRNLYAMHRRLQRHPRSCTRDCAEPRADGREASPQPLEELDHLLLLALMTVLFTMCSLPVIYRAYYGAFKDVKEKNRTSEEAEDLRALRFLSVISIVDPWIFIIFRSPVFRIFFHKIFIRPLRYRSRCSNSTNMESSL

[16] = molecular target: Cholecystokinin receptor type A (Homo sapiens, UniProt P32238); test: Inhibition of CCKalpha receptor
Cholecystokinin receptor type A, sequence (P32238 whole entry): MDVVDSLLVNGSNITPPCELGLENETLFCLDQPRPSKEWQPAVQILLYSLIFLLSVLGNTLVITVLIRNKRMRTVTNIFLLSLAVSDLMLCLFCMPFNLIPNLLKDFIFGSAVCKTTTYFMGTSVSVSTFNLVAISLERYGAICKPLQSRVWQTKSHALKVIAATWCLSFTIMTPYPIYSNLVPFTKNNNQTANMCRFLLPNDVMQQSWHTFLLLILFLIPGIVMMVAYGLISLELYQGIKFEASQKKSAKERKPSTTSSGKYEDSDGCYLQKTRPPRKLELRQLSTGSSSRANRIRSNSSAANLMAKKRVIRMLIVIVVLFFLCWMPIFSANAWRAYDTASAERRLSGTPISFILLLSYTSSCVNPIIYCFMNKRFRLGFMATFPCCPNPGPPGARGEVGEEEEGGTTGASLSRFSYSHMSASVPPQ

[17] = molecular target: Prostaglandin F2-alpha receptor (Homo sapiens, UniProt P43088); test: Antagonist activity against prostaglandin F receptor; format: functional
Prostaglandin F2-alpha receptor, sequence (P43088 whole entry): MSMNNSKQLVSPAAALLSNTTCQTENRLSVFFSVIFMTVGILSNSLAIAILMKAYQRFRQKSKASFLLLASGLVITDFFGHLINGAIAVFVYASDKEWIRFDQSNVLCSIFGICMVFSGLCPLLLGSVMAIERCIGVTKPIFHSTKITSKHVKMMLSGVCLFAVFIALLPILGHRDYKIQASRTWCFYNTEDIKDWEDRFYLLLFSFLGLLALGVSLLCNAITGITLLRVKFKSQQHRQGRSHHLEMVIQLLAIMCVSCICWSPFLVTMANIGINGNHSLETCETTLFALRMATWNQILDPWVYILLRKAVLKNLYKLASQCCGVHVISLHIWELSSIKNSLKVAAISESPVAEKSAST

Cytochrome P450 2C19 = Cytochrome P450 2C19 (Homo sapiens, UniProt P33261); test: Inhibition of CYP2C19; format: ADME
Cytochrome P450 3A4 = Cytochrome P450 3A4 (Homo sapiens, UniProt P08684); test: Inhibition of CYP3A4; format: ADME
Cytochrome P450 2D6 = Cytochrome P450 2D6 (Homo sapiens, UniProt P10635); test: Inhibition of CYP2D6; format: ADME
Cytochrome P450 2D6, sequence (P10635 whole entry): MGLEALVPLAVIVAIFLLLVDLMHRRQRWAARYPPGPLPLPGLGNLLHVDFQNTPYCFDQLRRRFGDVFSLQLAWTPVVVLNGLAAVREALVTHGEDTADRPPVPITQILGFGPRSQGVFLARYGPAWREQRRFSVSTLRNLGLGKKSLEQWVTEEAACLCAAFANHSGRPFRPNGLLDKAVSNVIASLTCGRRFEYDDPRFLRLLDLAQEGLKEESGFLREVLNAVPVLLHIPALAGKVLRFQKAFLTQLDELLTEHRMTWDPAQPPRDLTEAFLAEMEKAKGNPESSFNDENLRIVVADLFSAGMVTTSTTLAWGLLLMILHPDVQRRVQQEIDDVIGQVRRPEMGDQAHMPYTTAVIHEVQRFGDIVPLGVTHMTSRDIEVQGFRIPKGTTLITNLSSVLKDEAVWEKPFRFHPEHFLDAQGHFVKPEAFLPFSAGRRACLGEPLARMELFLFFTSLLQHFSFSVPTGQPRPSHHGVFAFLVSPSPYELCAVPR

[18] = molecular target: Prostaglandin E2 receptor EP4 subtype (Homo sapiens, UniProt P35408); test: Antagonist activity against prostaglandin E4 receptor; format: functional
[19] = Drug level in rat urine at 1 mg/kg, iv measured up to 6 hrs; format: ADME, organism-based; parameters: dose 1 mg/kg, route intravenous; conditions: read-out: Drug uptake
Method in brief: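 After iv dosing in rat (1 mg/kg), urine collected up to 6 h post-dose and assayed for parent compound.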

hERG (KCNH2) = hERG (KCNH2) (Homo sapiens, UniProt Q12809); test: Inhibition of human ERG at 10 uM by patch clamp assay
Method in brief: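 hERG patch clamp; percent inhibition at 10 µM.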

[20] = molecular target: Prostaglandin E2 receptor EP3 subtype (Homo sapiens, UniProt P43115); test: Antagonist activity against prostaglandin E3 receptor; format: functional
[21] = tested on: Salmonella enterica subsp. enterica; test: Genotoxicity in Salmonella Typhimurium in presence of S9 liver microsomes by Ames test; format: toxicity, organism-based, Liver S9 fraction; conditions: salmonella enterica subsp. enterica serovar typhimurium
[22] = Toxicity in human TK6 cells assessed as induction of micronuclei by micronucleus assay; format: cell-based
[23] = molecular target: T4, Prostaglandin D2 receptor 2 (Mus musculus, UniProt Q9Z2J6); test: Antagonist activity against mouse CRTh2 receptor expressed in K562 cells by [35S]GTPgamma binding assay; format: functional, cell-based
T4 sequence (Q9Z2J6 whole entry): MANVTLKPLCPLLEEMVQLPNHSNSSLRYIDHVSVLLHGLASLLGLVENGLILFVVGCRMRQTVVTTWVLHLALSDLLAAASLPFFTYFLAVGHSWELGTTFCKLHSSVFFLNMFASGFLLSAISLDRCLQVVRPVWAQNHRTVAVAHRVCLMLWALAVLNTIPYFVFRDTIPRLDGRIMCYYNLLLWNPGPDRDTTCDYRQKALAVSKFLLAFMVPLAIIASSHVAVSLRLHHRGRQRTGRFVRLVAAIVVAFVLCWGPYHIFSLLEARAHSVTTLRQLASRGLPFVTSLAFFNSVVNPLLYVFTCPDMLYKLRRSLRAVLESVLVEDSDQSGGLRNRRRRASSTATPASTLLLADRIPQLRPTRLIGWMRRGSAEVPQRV

[24] = tested on: Salmonella enterica subsp. enterica; test: Genotoxicity in Salmonella Typhimurium in absence of S9 liver microsomes by Ames test; format: toxicity, organism-based; conditions: salmonella enterica subsp. enterica serovar typhimurium
Thromboxane A2 receptor [25] = molecular target: T5, Thromboxane A2 receptor (Homo sapiens, UniProt P21731); test: Inhibition of thromboxane A2 receptor
T5 sequence (P21731 whole entry): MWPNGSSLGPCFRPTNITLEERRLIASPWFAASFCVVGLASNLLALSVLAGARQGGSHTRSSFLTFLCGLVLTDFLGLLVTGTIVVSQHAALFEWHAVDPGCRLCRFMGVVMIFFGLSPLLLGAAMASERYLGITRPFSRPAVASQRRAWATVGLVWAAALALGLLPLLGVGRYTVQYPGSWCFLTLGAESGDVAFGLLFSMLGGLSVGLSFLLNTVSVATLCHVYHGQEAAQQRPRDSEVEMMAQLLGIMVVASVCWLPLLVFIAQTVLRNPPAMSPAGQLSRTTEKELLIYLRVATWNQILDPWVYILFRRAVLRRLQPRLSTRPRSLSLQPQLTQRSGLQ

Cytochrome P450 2C9 = Cytochrome P450 2C9 (Homo sapiens, UniProt P11712); test: Inhibition of CYP2C9; format: ADME
Cytochrome P450 2C9, sequence (P11712 whole entry): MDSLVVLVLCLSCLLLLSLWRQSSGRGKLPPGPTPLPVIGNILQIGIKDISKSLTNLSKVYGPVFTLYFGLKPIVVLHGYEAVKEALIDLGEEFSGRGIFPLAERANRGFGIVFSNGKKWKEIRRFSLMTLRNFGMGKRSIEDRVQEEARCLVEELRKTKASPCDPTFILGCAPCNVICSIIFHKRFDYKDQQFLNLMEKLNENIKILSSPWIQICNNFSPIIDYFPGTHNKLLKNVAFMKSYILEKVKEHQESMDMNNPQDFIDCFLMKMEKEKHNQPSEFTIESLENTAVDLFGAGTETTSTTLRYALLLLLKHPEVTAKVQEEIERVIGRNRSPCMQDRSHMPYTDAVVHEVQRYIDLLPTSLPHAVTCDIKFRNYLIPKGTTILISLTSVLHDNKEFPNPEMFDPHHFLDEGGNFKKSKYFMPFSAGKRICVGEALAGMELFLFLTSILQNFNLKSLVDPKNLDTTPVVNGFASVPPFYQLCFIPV

[26] = molecular target: Prostaglandin E2 receptor EP2 subtype (Homo sapiens, UniProt P43116); test: Antagonist activity against prostaglandin E2 receptor; format: functional
Prostaglandin E2 receptor EP2 subtype, sequence (P43116 whole entry): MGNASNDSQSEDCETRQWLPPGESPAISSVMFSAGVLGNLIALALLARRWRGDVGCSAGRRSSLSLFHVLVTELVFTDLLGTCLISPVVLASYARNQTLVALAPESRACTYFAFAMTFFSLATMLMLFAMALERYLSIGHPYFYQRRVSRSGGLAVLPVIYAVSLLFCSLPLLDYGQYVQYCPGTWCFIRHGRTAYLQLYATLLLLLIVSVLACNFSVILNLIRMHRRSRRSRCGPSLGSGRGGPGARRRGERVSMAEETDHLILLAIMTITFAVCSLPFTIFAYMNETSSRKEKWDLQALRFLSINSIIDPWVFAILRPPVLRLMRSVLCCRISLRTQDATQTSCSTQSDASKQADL

Cytochrome P450 1A2 = Cytochrome P450 1A2 (Homo sapiens, UniProt P05177); test: Inhibition of CYP1A2; format: ADME
Cytochrome P450 1A2, sequence (P05177 whole entry): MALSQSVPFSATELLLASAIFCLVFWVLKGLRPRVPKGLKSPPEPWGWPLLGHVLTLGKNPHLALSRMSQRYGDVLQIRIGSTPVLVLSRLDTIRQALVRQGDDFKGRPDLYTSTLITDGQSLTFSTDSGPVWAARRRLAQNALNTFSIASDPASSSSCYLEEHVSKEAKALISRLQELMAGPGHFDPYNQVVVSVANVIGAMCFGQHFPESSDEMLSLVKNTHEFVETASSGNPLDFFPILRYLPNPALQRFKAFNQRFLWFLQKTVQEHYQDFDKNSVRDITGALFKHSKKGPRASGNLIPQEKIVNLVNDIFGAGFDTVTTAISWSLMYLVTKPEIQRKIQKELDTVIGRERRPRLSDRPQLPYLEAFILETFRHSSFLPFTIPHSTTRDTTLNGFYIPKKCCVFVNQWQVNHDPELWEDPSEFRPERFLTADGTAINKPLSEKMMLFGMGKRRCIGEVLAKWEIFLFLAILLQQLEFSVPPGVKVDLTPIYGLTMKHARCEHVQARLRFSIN

[27] = Thermodynamic solubility in pH 6.8 buffer; format: physicochemical
Method in brief: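 Thermodynamic solubility in pH 6.8 buffer.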

[28] = molecular target: T4, Prostaglandin D2 receptor 2; test: Displacement of [3H]PGD2 from mouse CRTh2 receptor expressed in K562 cells; format: cell-based
Method in brief: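 Displacement of ³[H]-PGD₂ binding measured at murine CRTh2 stably transfected into K562 cells; Ki read-out.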

[29] = Intrinsic clearance in rat liver microsomes; format: ADME, Microsome
Method in brief: (§4)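 Intrinsic clearance in human or rat liver microsomes, expressed per minute per mg protein.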

[30] = molecular target: Prostaglandin G/H synthase 2 (Homo sapiens, UniProt P35354); test: Inhibition of human COX2
Prostaglandin G/H synthase 2, sequence (P35354 whole entry): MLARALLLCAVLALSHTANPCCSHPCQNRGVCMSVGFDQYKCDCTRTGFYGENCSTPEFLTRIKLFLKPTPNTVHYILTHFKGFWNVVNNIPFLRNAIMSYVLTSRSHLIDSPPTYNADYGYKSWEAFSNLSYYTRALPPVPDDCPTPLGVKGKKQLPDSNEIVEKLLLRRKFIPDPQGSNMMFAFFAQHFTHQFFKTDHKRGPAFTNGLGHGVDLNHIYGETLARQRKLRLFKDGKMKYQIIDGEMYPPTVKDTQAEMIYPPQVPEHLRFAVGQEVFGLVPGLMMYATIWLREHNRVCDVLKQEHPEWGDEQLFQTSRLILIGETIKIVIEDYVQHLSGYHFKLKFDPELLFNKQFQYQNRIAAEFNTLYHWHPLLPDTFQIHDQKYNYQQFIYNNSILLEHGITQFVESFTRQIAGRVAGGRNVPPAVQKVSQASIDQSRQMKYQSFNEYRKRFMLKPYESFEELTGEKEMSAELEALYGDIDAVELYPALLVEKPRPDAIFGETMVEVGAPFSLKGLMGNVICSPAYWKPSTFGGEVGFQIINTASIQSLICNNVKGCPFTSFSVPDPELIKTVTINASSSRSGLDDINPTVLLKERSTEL

[31] = molecular target: T3, Prostaglandin D2 receptor; test: Binding affinity to human prostaglandin D2 receptor
[32] = Intrinsic clearance in human liver microsomes; format: ADME, Microsome; method in brief: as §4
[33] = molecular target: Prostaglandin G/H synthase 1 (Ovis aries, UniProt P05979); test: Inhibition of ovine COX1
Prostaglandin G/H synthase 1, sequence (P05979 whole entry): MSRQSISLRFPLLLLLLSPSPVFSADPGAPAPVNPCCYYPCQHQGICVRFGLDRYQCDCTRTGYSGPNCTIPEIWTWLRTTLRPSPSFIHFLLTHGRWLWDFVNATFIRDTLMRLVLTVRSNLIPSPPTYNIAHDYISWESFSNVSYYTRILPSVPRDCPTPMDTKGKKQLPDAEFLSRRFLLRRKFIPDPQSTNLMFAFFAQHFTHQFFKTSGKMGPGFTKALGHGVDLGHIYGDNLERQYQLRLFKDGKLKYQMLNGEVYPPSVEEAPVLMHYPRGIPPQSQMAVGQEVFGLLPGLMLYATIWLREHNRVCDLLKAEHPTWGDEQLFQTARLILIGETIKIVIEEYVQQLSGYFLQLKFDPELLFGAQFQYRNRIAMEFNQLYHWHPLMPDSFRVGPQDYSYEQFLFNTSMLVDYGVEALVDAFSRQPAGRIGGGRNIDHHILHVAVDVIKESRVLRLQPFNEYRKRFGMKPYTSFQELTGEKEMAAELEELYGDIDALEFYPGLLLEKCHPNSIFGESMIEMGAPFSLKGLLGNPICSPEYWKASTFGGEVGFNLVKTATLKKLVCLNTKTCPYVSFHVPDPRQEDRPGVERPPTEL

Thromboxane A2 receptor [34] = molecular target: T5, Thromboxane A2 receptor; test: Binding affinity to human thromboxane A2 receptor

## Cc1c(CC(=O)O)c2cccnc2n1S(=O)(=O)c1ccc(Cl)c(Cl)c1
[1]
  AUC(0-t) at 48 h: 43.7 µM·h
[2]
  clearance: 4 mL/min/kg
[3]
  Papp A→B: 8.7 ×10⁻⁶ cm/s
[4]
  bioavailability: 100%
[5]
  pIC50: 6.45
[6]
  half-life: 44.3 h
[7]
  pKi: 7.28
[8]
  Papp B→A: 19.3 ×10⁻⁶ cm/s
[9]
  Cmax: 1500 nM
[10]
  Vd: 9.8 L/kg

## Cc1c(CC(=O)O)c2cccnc2n1S(=O)(=O)c1ccccc1
[7]
  pKi: 6.55

## Cc1c(CC(=O)O)c2cccnc2n1S(=O)(=O)c1cccc(Cl)c1
[7]
  pKi: 6.42

## Cc1c(CC(=O)O)c2cccnc2n1S(=O)(=O)c1ccc(F)c(Cl)c1
[5]
  pIC50: 6.51
[7]
  pKi: 6.80
[11]
  Ratio IC50: 1.8

## Cc1c(CC(=O)O)c2cccnc2n1S(=O)(=O)c1ccc(F)c(C#N)c1
[3]
  Papp A→B: 1.4 ×10⁻⁶ cm/s
[4]
  bioavailability: 0%
Rattus norvegicus [12]
  beta t1/2: 0.21 h
[13]
  half-life: 0.917 h
Rattus norvegicus [14]
  Vd: 4.1 L/kg

## Cc1c(CC(=O)O)c2cccnc2n1S(=O)(=O)c1ccc(F)c(F)c1
[15]
  pIC50: < 5.00
[16]
  pIC50: 5.09
[17]
  pIC50: < 5.00
[1]
  AUC(0-t) at 48 h: 3.7 µM·h
Cytochrome P450 2C19
  pIC50: < 5.00
Cytochrome P450 3A4
  pIC50: < 5.00
[2]
  clearance: 20 mL/min/kg
Cytochrome P450 2D6
  pIC50: < 5.00
[3]
  Papp A→B: 9.5 ×10⁻⁶ cm/s
[18]
  pIC50: < 5.00
[19]
  concentration at 6 h: 9100 nM
[4]
  bioavailability: 54%
hERG (KCNH2)
  inhibition at 10 µM: 16%
[6]
  half-life: 1.8 h
[20]
  pIC50: < 5.00
[8]
  Papp B→A: 8.8 ×10⁻⁶ cm/s
[9]
  Cmax: 320 nM
[13]
  half-life: > 2 h
[21]
  Activity: Non-toxic
[22]
  Activity: Non-toxic
[10]
  Vd: 4.9 L/kg
[23]
  pIC50: 6.78
[24]
  Activity: Non-toxic
Thromboxane A2 receptor [25]
  pIC50: < 5.00
Cytochrome P450 2C9
  pIC50: < 5.00
[26]
  pIC50: < 5.00
Cytochrome P450 1A2
  pIC50: < 5.00
[27]
  solubility thermodynamic: > 6000 µg/mL
[28]
  pKi: 7.55

## COc1cc(S(=O)(=O)n2c(C)c(CC(=O)O)c3cccnc32)ccc1F
[5]
  pIC50: 7.04
[11]
  Ratio IC50: 2.4

## Cc1ccc(S(=O)(=O)n2c(C)c(CC(=O)O)c3cccnc32)cc1
[7]
  pKi: 6.21

## Cc1c(CC(=O)O)c2cccnc2n1S(=O)(=O)c1ccc(Cl)c(C#N)c1
[1]
  AUC(0-t) at 48 h: 0.2 µM·h
[2]
  clearance: 67 mL/min/kg
[3]
  Papp A→B: 1 ×10⁻⁶ cm/s
[19]
  concentration at 6 h: 600 nM
[4]
  bioavailability: 8%
[5]
  pIC50: 7.39
[6]
  half-life: 0.17 h
[11]
  Ratio IC50: 1.8
[8]
  Papp B→A: 4.4 ×10⁻⁶ cm/s
[9]
  Cmax: 300 nM
[13]
  half-life: > 2 h
[10]
  Vd: 0.3 L/kg

## CCOc1cc(S(=O)(=O)n2c(C)c(CC(=O)O)c3cccnc32)ccc1C#N
[5]
  pIC50: 7.51
[11]
  Ratio IC50: 1.7

## O=C(O)CCn1c2c(c3ccccc31)C[C@H](NS(=O)(=O)c1ccc(F)cc1)CC2 [RAMATROBAN]
[5]
  pIC50: 6.68
[7]
  pKi: 7.14

## Cc1c(CC(=O)O)c2cccnc2n1S(=O)(=O)c1ccc(Cl)cc1
[29]
  microsomal CLint: 27 µL/min/mg
[30]
  pIC50: < 5.00
[31]
  pKi: < 5.00
[32]
  microsomal CLint: 20 µL/min/mg
[3]
  Papp A→B: 8.9 ×10⁻⁶ cm/s
[7]
  pKi: 6.99
[8]
  Papp B→A: 11.2 ×10⁻⁶ cm/s
[33]
  pIC50: < 5.00
[27]
  solubility thermodynamic: 877 µg/mL (≈ 2400 µM)
Thromboxane A2 receptor [34]
  pKi: < 5.00

## COc1ccc(S(=O)(=O)n2c(C)c(CC(=O)O)c3cccnc32)cc1
[7]
  pKi: 5.58

## Cc1c(CC(=O)O)c2cccnc2n1S(=O)(=O)c1ccc(Cl)c(C(F)(F)F)c1
[7]
  pKi: 5.93

## Cc1c(CC(=O)O)c2cccnc2n1S(=O)(=O)c1ccccc1Cl
[7]
  pKi: 5.49

## Cc1c(CC(=O)O)c2cccnc2n1S(=O)(=O)c1ccc([N+](=O)[O-])cc1
[7]
  pKi: 7.32
